Measurements published in ChEMBL document CHEMBL4393700, “Novel resveratrol-based flavonol derivatives: Synthesis and anti-inflammatory activity in vitro and in vivo” (Eur J Med Chem, 2019).
pIC50: −log10 of the molar value. Active and inactive are the calls of the source. No cut-off for these calls is given here.

Tests used:
[1] = tested on: Mus musculus; test: Protection against LPS-induced acute lung injury in C57/BL6 mouse assessed as survival rate at 10 to 20 mg/kg, ip pretreated for 30 mins followed by LPS challenge and measured at 24 hrs (reference value: 60%); type: functional
[2] = tested on: Mus musculus; test: Antiinflammatory activity in C57/BL6 mouse ALI model assessed as reduction in LPS-induced alveolar hemorrhage at 10 to 20 mg/kg, ip pretreated for 30 mins followed by LPS challenge and measured after 48 hrs by H and E staining based histopathological analysis; type: functional, organism-based
How it was run: (§1)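 Male C57BL/6 mice, 18~22 g, acclimatized one week; 40 randomly split into control, LPS, and two LPS groups pretreated i.p. (10 or 20 mg/kg) 30 min before LPS (methods: 20 mg/kg tail vein; legend: 5 mg/kg intratracheal). Saline i.p. to controls. Sacrificed 48 h after LPS; read-outs lung MPO, body weight, upper right lobe wet/dry ratio (dried at 60 °C until constant), H&E on paraformaldehyde-fixed paraffin sections.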

[3] = tested on: Mus musculus; test: Effect on LPS-induced body weight loss in C57/BL6 mouse at 10 to 20 mg/kg, ip pretreated for 30 mins followed by LPS challenge; type: functional, organism-based; how it was run: as §1
[4] = tested on: RAW264.7; test: Inhibition of LPS-induced JNK phosphorylation in mouse RAW264.7 cells pretreated for 1 hr followed by LPS stimulation by Western blot analysis; type: cell-based
How it was run: (§2)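 RAW264.7 seeded 3×10^5 cells/well, 24 h; pretreated 1 h at 0.5, 1 or 2 µM, then LPS 0.5 µg/mL for 30 min. RIPA lysates (PMSF, phosphatase inhibitors) on 12% SDS-PAGE, PVDF; primary antibodies overnight 4 °C, HRP secondary 1:5000. Probed phospho/total ERK, JNK, p38, p-IκB, IκB, p-p65, p65, β-actin; three independent experiments.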

[5] = tested on: RAW264.7; test: Inhibition of LPS-stimulated NFkappaB activation in mouse RAW264.7 cells assessed as reduction in IkappaB phosphorylation at 0.5 to 2 uM pretreated for 1 hr followed by LPS stimulation and measured after 30 mins by Western blot analysis; type: cell-based; how it was run: as §2
[6] = tested on: RAW264.7; test: Inhibition of LPS-stimulated NFkappaB activation in mouse RAW264.7 cells assessed as reduction in LPS-induced IkappaB degradation at 0.5 to 2 uM pretreated for 1 hr followed by LPS stimulation and measured after 30 mins by Western blot analysis; type: cell-based; how it was run: as §2
[7] = tested on: RAW264.7; test: Effect on total JNK protein expression level in LPS-induced mouse RAW264.7 cells pretreated for 1 hr followed by LPS stimulation and measured after 30 mins by Western blot analysis; type: ADME, cell-based; conditions: raw264.7, 0.5 h; how it was run: as §2
[8] = Toxicity in C57/BL6 mouse ALI model assessed as mortality at 20 mg/kg, ip; type: organism-based; conditions: in vivo
How it was run: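 Mice were given the compound at 20 mg/kg ip as solutions, with no LPS challenge. They were observed against an untreated control group, and lung sections were then stained with H&E to look for inflammation, hemorrhage, edema and alveolar damage.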

[9] = Toxicity in C57/BL6 mouse ALI model assessed as induction of pro-inflammatory alterations at 20 mg/kg, ip measured after 48 hrs by H and E staining based histopathological analysis; type: organism-based; conditions: in vivo
How it was run: (§3)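 Mice given 20 mg/kg i.p. without LPS, compared with controls; lung sections stained with hematoxylin and eosin for edema, hemorrhage, inflammatory cell infiltration and alveolar structure.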

[10] = tested on: Mus musculus; test: Antiinflammatory activity in C57/BL6 mouse ALI model assessed as reduction in LPS-induced destruction of alveolar structure at 10 to 20 mg/kg, ip pretreated for 30 mins followed by LPS challenge and measured after 48 hrs by H and E staining based histopathological analysis; type: functional, organism-based; how it was run: as §1
[11] = tested on: RAW264.7; test: Inhibition of LPS-stimulated NFkappaB activation in mouse RAW264.7 cells assessed as reduction in p65 phosphorylation at 0.5 to 2 uM pretreated for 1 hr followed by LPS stimulation and measured after 30 mins by Western blot analysis; type: cell-based; how it was run: as §2
[12] = tested on: RAW264.7; test: Antiinflammatory activity in mouse RAW264.7 cells assessed as reduction in LPS-induced TNF alpha production pretreated for 1 hr followed by LPS stimulation and measured after 24 hrs by ELISA; type: functional, cell-based
How it was run: (§4)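 RAW264.7 seeded 6×10^4 cells/well, cultured 24 h; 1 h pretreatment at 10, 5, 2.5, 1.25 or 0.625 µM, then LPS 0.5 µg/mL for 24 h. IL-6 and TNF-α in conditioned medium quantified by ELISA.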

[13] = tested on: RAW264.7; test: Antiinflammatory activity in mouse RAW264.7 cells assessed as reduction in LPS-induced TLR4 protein expression pretreated for 1 hr followed by LPS stimulation and measured after 30 mins by Western blot analysis; type: functional, cell-based
[14] = tested on: RAW264.7; test: Antiinflammatory activity in mouse RAW264.7 cells assessed as reduction in LPS-induced NO production pretreated for 1 hr followed by LPS stimulation and measured after 24 hrs by Griess reagent based assay; type: functional, cell-based
How it was run: (§5)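 RAW264.7 in DMEM/10% FBS with penicillin-streptomycin, 37 °C, 5% CO2; seeded 6×10^4 cells/well, grown 24 h, pretreated 1 h with test agent (10 µM screen; 10, 5, 2.5, 1.25, 0.625 µM for concentration series), then LPS 0.5 µg/mL for 24 h. Supernatant nitrite measured with Griess reagent.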

[15] = tested on: Mus musculus; test: Antiinflammatory activity in C57/BL6 mouse ALI model assessed as reduction in LPS-induced pro-inflammatory alterations at 10 to 20 mg/kg, ip pretreated for 30 mins followed by LPS challenge and measured after 48 hrs by H and E staining based histopathological analysis; type: functional, organism-based; how it was run: as §1
[16] = tested on: RAW264.7; test: Antiinflammatory activity in mouse RAW264.7 cells assessed as reduction in LPS-induced COX2 protein expression pretreated for 1 hr followed by LPS stimulation and measured after 24 hrs by Western blot analysis; type: functional, cell-based
How it was run: (§6)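 Western blot in RAW264.7: 1 h pretreatment at 0.5–2 µM, LPS 0.5 µg/mL for 24 h; lysis in RIPA with PMSF and phosphatase inhibitors on ice 30 min, 12% SDS-PAGE, PVDF, primary antibodies overnight at 4 °C, HRP secondary 1:5000 1 h at room temperature; iNOS and COX-2 against β-actin; three separate experiments.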

[17] = Toxicity in C57/BL6 mouse ALI model assessed as induction of alveolar hemorrhage at 20 mg/kg, ip measured after 48 hrs by H and E staining based histopathological analysis; type: organism-based; conditions: in vivo; how it was run: as §3
[18] = tested on: Mus musculus; test: Antiinflammatory activity in C57/BL6 mouse ALI model assessed as reduction in LPS-induced inflammatory cell infiltration at 10 to 20 mg/kg, ip pretreated for 30 mins followed by LPS challenge and measured after 48 hrs by H and E staining based histopathological analysis; type: functional, organism-based; how it was run: as §1
[19] = tested on: RAW264.7; test: Antiinflammatory activity in mouse RAW264.7 cells assessed as reduction in LPS-induced IL-6 production pretreated for 1 hr followed by LPS stimulation and measured after 24 hrs by ELISA; type: functional, cell-based; how it was run: as §4
[20] = tested on: Mus musculus; test: Antiinflammatory activity in C57/BL6 mouse ALI model assessed as reduction in LPS-induced lung edema at 10 to 20 mg/kg, ip pretreated for 30 mins followed by LPS challenge and measured after 48 hrs by H and E staining based histopathological analysis; type: functional, organism-based; how it was run: as §1
[21] = tested on: Mus musculus; test: Antiinflammatory activity in C57/BL6 mouse ALI model assessed as reduction in LPS-induced pulmonary edema by measuring lung wet/dry weight ratio at 10 to 20 mg/kg, ip pretreated for 30 mins followed by LPS challenge and measured after 48 hrs; type: functional, organism-based; how it was run: as §1
[22] = tested on: Mus musculus; test: Protection against LPS-induced acute lung injury in C57/BL6 mouse assessed as survival rate at 20 mg/kg, ip pretreated for 30 mins followed by LPS challenge and measured after 48 hrs (reference value: 10%); type: functional
[23] = Toxicity in C57/BL6 mouse ALI model assessed as induction of destruction of alveolar structure at 20 mg/kg, ip measured after 48 hrs by H and E staining based histopathological analysis; type: organism-based; conditions: in vivo; how it was run: as §3
[24] = tested on: Mus musculus; test: Antiinflammatory activity in C57/BL6 mouse ALI model assessed as reduction in LPS-induced MPO level in lungs tissue at 10 to 20 mg/kg, ip pretreated for 30 mins followed by LPS challenge and measured after 48 hrs; type: functional, organism-based; how it was run: as §1
[25] = tested on: RAW264.7; test: Effect on total p38 expression level in LPS-induced mouse RAW264.7 cells pretreated for 1 hr followed by LPS stimulation and measured after 30 mins by Western blot analysis; type: ADME, cell-based; conditions: raw264.7, 0.5 h; how it was run: as §2
[26] = Toxicity in C57/BL6 mouse ALI model assessed as induction of inflammatory cell infiltration at 20 mg/kg, ip measured after 48 hrs by H and E staining based histopathological analysis; type: organism-based; conditions: in vivo; how it was run: as §3
[27] = tested on: RAW264.7; test: Antiinflammatory activity in mouse RAW264.7 cells assessed as inhibition of LPS-induced NO production at 10 uM pretreated for 1 hr followed by LPS stimulation and measured after 24 hrs by Griess reagent based assay; type: functional, cell-based; how it was run: as §5
[28] = tested on: RAW264.7; test: Antiinflammatory activity in mouse RAW264.7 cells assessed as reduction in LPS-induced iNOS protein expression pretreated for 1 hr followed by LPS stimulation and measured after 24 hrs by Western blot analysis; type: functional, cell-based; how it was run: as §6
[29] = Toxicity in C57/BL6 mouse ALI model assessed as induction of lung edema at 20 mg/kg, ip measured after 48 hrs by H and E staining based histopathological analysis; type: organism-based; conditions: in vivo; how it was run: as §3
[30] = tested on: RAW264.7; test: Effect on total ERK expression level in LPS-induced mouse RAW264.7 cells pretreated for 1 hr followed by LPS stimulation and measured after 30 mins by Western blot analysis; type: ADME, cell-based; conditions: raw264.7, 0.5 h; how it was run: as §2
[31] = tested on: RAW264.7; test: Cytotoxicity against LPS-stimulated mouse RAW264.7 cells at 20 uM pretreated for 1 hr followed by LPS stimulation and measured after 24 hrs by MTT assay; conditions: raw264.7, 24 h

Structure (SMILES): COc1ccc(/C=C/c2cc(OC)cc(OC)c2-c2oc3ccc(F)cc3c(=O)c2O)cc1
- Activity [1]: 90%
- Activity [2]: Active
- Activity [3]: inactive
- inhibition [4]: inactive
- inhibition [5]: Active
- inhibition [6]: Active
- Activity [7]: Non-Toxic
- Activity [8]: Non-Toxic
- Activity [9]: Non-Toxic
- Activity [10]: Active
- inhibition [11]: Active
- Activity [12]: Dose-dependent effect
- pIC50 [12]: 5.72
- Activity [13]: Dose-dependent effect
- Activity [14]: Dose-dependent effect
- pIC50 [14]: 5.87
- Activity [15]: Active
- Activity [16]: Dose-dependent effect
- Activity [17]: Non-Toxic
- Activity [18]: Active
- Activity [19]: Dose-dependent effect
- pIC50 [19]: 5.95
- Activity [20]: Active
- Activity [21]: Active
- Activity [22]: 50%
- Activity [23]: Non-Toxic
- Activity [24]: Active
- Activity [25]: Non-Toxic
- Activity [26]: Non-Toxic
- inhibition [27]: Active
- Activity [28]: Dose-dependent effect
- Activity [29]: Non-Toxic
- Activity [30]: Non-Toxic

Structure (SMILES): Cc1ccc(-c2cc(C(F)(F)F)nn2-c2ccc(S(N)(=O)=O)cc2)cc1
- inhibition [27]: Active

Structure (SMILES): COc1ccc(/C=C/c2cc(OC)cc(OC)c2-c2oc3ccc(OC)cc3c(=O)c2O)cc1
- Activity [12]: Dose-dependent effect
- pIC50 [12]: 5.30
- Activity [14]: Dose-dependent effect
- pIC50 [14]: 5.75
- Activity [19]: Dose-dependent effect
- pIC50 [19]: 5.63
- inhibition [27]: Active

Structure (SMILES): COc1ccc(/C=C/c2cc(OC)cc(OC)c2-c2oc3ccc(Cl)cc3c(=O)c2O)cc1
- Activity [12]: Dose-dependent effect
- pIC50 [12]: 5.13
- Activity [14]: Dose-dependent effect
- pIC50 [14]: 5.32
- Activity [19]: Dose-dependent effect
- pIC50 [19]: 5.30
- inhibition [27]: Active

Structure (SMILES): COc1cc(/C=C/c2ccc(OCc3ccccc3)cc2)c(-c2cc(=O)c3cc(Br)ccc3o2)c(OC)c1
- Activity [31]: Non-Toxic

Structure (SMILES): COc1ccc(/C=C/c2cc(OC)cc(OC)c2-c2cc(=O)c3cc(OC)ccc3o2)cc1
- inhibition [27]: Active

Structure (SMILES): COc1ccc(/C=C/c2cc(OC)cc(OC)c2-c2cc(=O)c3cc(F)ccc3o2)cc1
- inhibition [27]: Active

Structure (SMILES): CCOc1ccc(/C=C/c2cc(OC)cc(OC)c2-c2cc(=O)c3cc(OC)ccc3o2)cc1
- Activity [31]: Non-Toxic
